13 compounds from ChEMBL document CHEMBL1781887, “Sulfoximine-substituted trifluoromethylpyrimidine analogs as inhibitors of proline-rich tyrosine kinase 2 (PYK2) show reduced hERG activity” (Bioorg Med Chem Lett, 2009) can be followed below.

Series [1] in a line: (§1) Apparent permeability from apical to basolateral side of MDCK cells. To be noted: dog. In kind it is ADME, cell-based, Canis lupus familiaris. The gist of the method: (§2)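 Madin–Darby canine kidney cell monolayers. Permeability measured in the apical-to-basolateral direction and reported as Papp.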
Series [2] deals with hERG (KCNH2) (Homo sapiens, UniProt Q12809). In words: Inhibition of [3H]dofetilide binding to human ERG expressed in HEK293 cells at 10 uM. To be noted: HEK293 cells that express human ERG, probe [3H]dofetilide. In kind it is cell-based.
Sequence of hERG (KCNH2) (Q12809 whole entry): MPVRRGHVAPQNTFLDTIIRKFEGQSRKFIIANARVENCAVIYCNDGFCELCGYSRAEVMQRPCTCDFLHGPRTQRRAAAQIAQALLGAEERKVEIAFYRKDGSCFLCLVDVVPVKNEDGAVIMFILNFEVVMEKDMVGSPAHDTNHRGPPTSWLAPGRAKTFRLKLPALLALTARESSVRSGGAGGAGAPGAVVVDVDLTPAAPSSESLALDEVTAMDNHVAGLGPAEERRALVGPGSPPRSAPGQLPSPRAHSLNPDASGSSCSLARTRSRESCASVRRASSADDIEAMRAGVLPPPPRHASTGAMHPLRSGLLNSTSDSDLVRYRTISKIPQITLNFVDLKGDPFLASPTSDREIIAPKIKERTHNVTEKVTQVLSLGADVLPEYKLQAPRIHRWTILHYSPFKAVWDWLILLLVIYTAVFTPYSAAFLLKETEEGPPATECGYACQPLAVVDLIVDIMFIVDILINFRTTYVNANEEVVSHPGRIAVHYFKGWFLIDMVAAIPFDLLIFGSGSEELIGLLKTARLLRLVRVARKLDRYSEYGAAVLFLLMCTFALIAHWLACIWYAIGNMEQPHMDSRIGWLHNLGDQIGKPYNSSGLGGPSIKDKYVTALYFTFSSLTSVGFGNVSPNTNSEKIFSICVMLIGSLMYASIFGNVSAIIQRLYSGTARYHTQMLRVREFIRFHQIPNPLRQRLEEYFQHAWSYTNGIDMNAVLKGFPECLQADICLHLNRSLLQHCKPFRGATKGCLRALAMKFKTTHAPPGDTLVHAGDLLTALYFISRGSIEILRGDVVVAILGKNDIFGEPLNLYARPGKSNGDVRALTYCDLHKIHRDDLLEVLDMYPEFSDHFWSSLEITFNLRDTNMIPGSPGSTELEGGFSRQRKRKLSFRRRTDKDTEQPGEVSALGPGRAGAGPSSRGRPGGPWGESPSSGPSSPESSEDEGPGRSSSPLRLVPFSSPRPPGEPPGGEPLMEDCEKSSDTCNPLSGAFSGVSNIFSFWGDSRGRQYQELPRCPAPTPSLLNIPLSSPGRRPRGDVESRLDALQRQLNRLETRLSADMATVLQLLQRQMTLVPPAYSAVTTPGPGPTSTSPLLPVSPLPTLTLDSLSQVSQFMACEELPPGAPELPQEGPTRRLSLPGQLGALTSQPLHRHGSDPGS
In series [3] the target is T1, Protein-tyrosine kinase 2-beta (Homo sapiens, UniProt Q14289). In words: Inhibition of PYK2 by PYK2-LI-COR cellular assay.
T1 sequence (Q14289 whole entry): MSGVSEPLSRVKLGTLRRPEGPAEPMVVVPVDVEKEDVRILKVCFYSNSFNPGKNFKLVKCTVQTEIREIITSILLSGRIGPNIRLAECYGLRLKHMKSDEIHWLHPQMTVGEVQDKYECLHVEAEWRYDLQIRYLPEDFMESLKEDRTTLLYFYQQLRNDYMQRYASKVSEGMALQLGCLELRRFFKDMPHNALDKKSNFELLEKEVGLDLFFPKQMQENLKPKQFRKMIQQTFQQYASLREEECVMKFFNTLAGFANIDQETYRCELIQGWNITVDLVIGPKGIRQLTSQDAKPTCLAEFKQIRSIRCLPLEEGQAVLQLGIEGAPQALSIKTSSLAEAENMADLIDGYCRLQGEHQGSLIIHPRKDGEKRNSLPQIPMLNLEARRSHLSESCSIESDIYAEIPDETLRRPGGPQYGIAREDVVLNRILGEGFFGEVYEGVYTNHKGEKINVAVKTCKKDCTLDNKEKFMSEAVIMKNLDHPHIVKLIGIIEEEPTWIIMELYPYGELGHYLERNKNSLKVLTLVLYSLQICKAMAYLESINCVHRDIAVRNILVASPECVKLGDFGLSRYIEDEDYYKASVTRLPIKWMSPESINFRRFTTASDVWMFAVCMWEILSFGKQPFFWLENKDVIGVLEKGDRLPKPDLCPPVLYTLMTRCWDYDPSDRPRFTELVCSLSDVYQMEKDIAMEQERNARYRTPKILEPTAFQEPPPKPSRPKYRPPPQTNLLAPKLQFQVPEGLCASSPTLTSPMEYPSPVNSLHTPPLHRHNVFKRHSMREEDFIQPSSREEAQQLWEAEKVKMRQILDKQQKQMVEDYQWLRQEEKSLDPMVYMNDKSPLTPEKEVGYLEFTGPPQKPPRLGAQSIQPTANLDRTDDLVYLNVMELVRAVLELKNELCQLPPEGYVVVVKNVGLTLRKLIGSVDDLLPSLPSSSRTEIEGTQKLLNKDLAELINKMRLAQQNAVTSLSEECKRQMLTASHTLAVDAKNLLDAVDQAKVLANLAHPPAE
A short description of series [4]: Hepatic extraction ratio in human liver microsomes. In kind it is ADME, Microsome. As to conditions: read-out: ERH. In general terms: Liver microsomes are vesicles of endoplasmic reticulum, rich in cytochrome P450 enzymes.
The target of series [5] is T1, Protein-tyrosine kinase 2-beta. Kind of series: Inhibition of PYK2 assessed as reduction in peptide substrate phosphorylation by fluorimetric method.
Series [6] in a line: Mean residence time in Sprague-Dawley rat. The format is ADME, organism-based. As to conditions: in vivo.
The nature of series [7]: Fraction unbound in rat plasma at 1 ug/mL. The format is ADME, cell-free. The gist of the method: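 Rat plasma protein binding measured in vivo at a drug concentration of 1 μg/mL. Result expressed as fraction unbound (fu).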
Series [8] is described as follows: Volume of distribution at steady state in Sprague-Dawley rat at 1 mg/kg, iv. Also on record: dose 1 mg/kg, route intravenous. As to conditions: in vivo, read-out: Vdss. The format is ADME, organism-based. The gist of the method:
(§3)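 Sprague–Dawley rats given 1.0 mg/kg iv. CL and Vdss obtained by non-compartmental fit of the plasma concentration–time profiles. Values are means of two experiments.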

The nature of series [9]: Lipophilicity, log D of the compound at pH 7.4. The format is physicochemical. To be noted: buffer.
Series [10] is described as follows: Clearance in Sprague-Dawley rat at 1 mg/kg, iv. In kind it is ADME, organism-based. Also noted: dose 1 mg/kg, route intravenous. To be noted: in vivo. Summed up: as §3
Series [11] relates to MDCK. The description is as §1. The format is ADME, cell-based, Canis lupus familiaris. As to conditions: dog. The gist of the method: as §2
Series [12] is described as follows: Cmax in Sprague-Dawley rat at 10 mg/kg, po. In kind it is ADME, organism-based. Also on record: dose 10 mg/kg, route oral. To be noted: in vivo. Summed up:
(§4)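 Sprague–Dawley rats given a single 10 mg/kg oral dose. Cmax and AUCinf taken from the plasma concentration–time profile. Cave calculated as AUCinf divided by the dosing interval in h. Free concentration refers to the unbound fraction in plasma. Values are means of two experiments.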

Series [13] in a line: Oral bioavailability in Sprague-Dawley rat at 10 mg/kg, po. The format is ADME, organism-based. To be noted: in vivo.
The nature of series [14]: AUC (infinity) in Sprague-Dawley rat at 10 mg/kg, po. Also noted: time infinity, dose 10 mg/kg, route oral. The format is ADME, organism-based. As to conditions: plasma. Summed up:
as §4

For series [15], the system named is Rattus norvegicus. Kind of series: Average free plasma concentration in Sprague-Dawley rat at 10 mg/kg, po. As to conditions: in vivo. In kind it is ADME, organism-based. Also noted: dose 10 mg/kg, route oral. The gist of the method:
as §4

What is called Papp A→B is how fast a substance crosses the layer from the apical side. One may read the inhibition as how much of the control response was suppressed. Read a low inhibition as a response near the control. With `CN(C)[C@@H]1CCC[C@H]1Nc1nc(Nc2ccc(S(=O)(=O)NC3CC3)cc2)ncc1C(F)(F)F`, in series [1], the apical-to-basolateral permeability (Papp A→B) came out at 4.8 ×10⁻⁶ cm/s. In [2], the inhibition at 10 µM came out at 76%.
As usually defined, the IC50 is the concentration that inhibits the measured activity by half. With `CC[S+]([O-])(=NC)c1ccc(Nc2ncc(C(F)(F)F)c(N[C@@H]3CCC[C@H]3N(C)C)n2)cc1` (stereo partly drawn), the IC50 in [3] is 24 nM; in [5], 21 nM. Besides, the apical-to-basolateral permeability (Papp A→B) in [1] amounted to 7.8 ×10⁻⁶ cm/s. Further, the hepatic extraction ratio in [4] stood at 0.58. In addition, the inhibition at 10 µM in [2] was 2%.
For `CN(c1ccccc1CNc1nc(Nc2ccc3c(c2)CC(=O)N3)ncc1C(F)(F)F)S(C)(=O)=O`, in series [1], the Papp A→B came out at 9.2 ×10⁻⁶ cm/s. This compound also registered an inhibition at 10 µM in [2] of 41%.
For `CNS(=O)(=O)c1ccc(Nc2ncc(C(F)(F)F)c(N[C@@H]3CCC[C@H]3N(C)C)n2)cc1`, the Papp A→B in series [1] is 5.3 ×10⁻⁶ cm/s. In [2], testing at 10 µM gave an inhibition of 50%.
By MRT is commonly meant a mean duration of stay, worked out from the concentration-time curve. Broadly, the fraction unbound is the share of the substance not bound to proteins or other matrix. Low values mean little free substance, high ones much free substance. Usually logD stands for lipophilicity at a set pH, counting ionised and neutral species. The low end stands for lower lipophilicity, the high end for higher lipophilicity. By clearance is commonly meant the volume of plasma or blood freed of the substance per unit of time. The low end stands for inefficient removal, the high end for efficient removal. `CN(C)[C@@H]1CCC[C@H]1Nc1nc(Nc2ccc(S(C)(=O)=O)cc2)ncc1C(F)(F)F` displayed a mean residence time (MRT) in series [6] of 3.7 h. In series [7], the fraction unbound at 1 ug/mL was found to be 0.3. Moreover, the Papp A→B in [1] turned out to be 9.5 ×10⁻⁶ cm/s. In addition, the Vd in [8] amounted to 13 L/kg. The log distribution coefficient (logD) in series [9] amounted to 1.5. The same compound gave a clearance in series [10] of 42 mL/min/kg.
On to `CN=[S+](C)([O-])c1ccc(Nc2ncc(C(F)(F)F)c(N[C@@H]3CCC[C@H]3N(C)C)n2)cc1` (mixture of isomers), for which, in series [1], the Papp A→B was determined as 4.4 ×10⁻⁶ cm/s.
In the case of `CCN=[S+](C)([O-])c1ccc(Nc2ncc(C(F)(F)F)c(N[C@@H]3CCC[C@H]3N(C)C)n2)cc1` (mixture of isomers), the Papp A→B in series [1] turned out to be 4.7 ×10⁻⁶ cm/s. In series [2], this compound had an inhibition at 10 µM of 5.9%.
Take `CC(C)N=[S+](C)([O-])c1ccc(Nc2ncc(C(F)(F)F)c(N[C@@H]3CCC[C@H]3N(C)C)n2)cc1` (mixture of isomers): the IC50 in series [3] stood at 34 nM; in series [5], 22 nM. Also, in [1], the Papp A→B was determined as 6.6 ×10⁻⁶ cm/s. In addition, the hepatic extraction ratio in series [4] amounted to 0.78. In series [2], this compound came in with an inhibition at 10 µM of 8.4%.
Turning to `CN(C)[C@@H]1CCC[C@H]1Nc1nc(Nc2ccc([S+](C)(=N)[O-])cc2)ncc1C(F)(F)F` (mixture of isomers), the IC50 in [3] came to 320 nM; in series [5] it was 65 nM. In addition, in [1], the Papp A→B came out at 1 ×10⁻⁶ cm/s. Further, in series [4], the hepatic extraction ratio was below 0.29. This compound also had an inhibition at 10 µM in series [2] of 12%.
Usually Papp stands for the rate of passage across a membrane or cell layer, normalised by area and donor concentration. Regarding `CN=[S+](C)([O-])c1ccc(Nc2ncc(C(F)(F)F)c(N[C@@H]3CCC[C@H]3N(C)C)n2)cc1` (stereo in doubt; (R)-14a), the Papp in series [11] came to 5.7 ×10⁻⁶ cm/s.
On to `CCN=[S+](C)([O-])c1ccc(Nc2ncc(C(F)(F)F)c(N[C@@H]3CCC[C@H]3N(C)C)n2)cc1` (stereo in doubt; (R)-14b), for which the apparent permeability coefficient (Papp) in series [11] came out at 9.3 ×10⁻⁶ cm/s.
The term Cmax denotes the maximum level reached in the sampled fluid or tissue. As usually defined, the bioavailability is dose-corrected exposure relative to a reference, in per cent. Read a high bioavailability as much systemic uptake. In general, AUC(0-inf) refers to the area under the concentration-time curve extrapolated to infinity. Read a low AUC(0-inf) as less exposure. Turning to `CN=[S+](C)([O-])c1ccc(Nc2ncc(C(F)(F)F)c(N[C@@H]3CCC[C@H]3N(C)C)n2)cc1` (stereo in doubt; (S)-14a), in series [12], the highest level (Cmax) was 720 nM. Besides, in series [6], the MRT worked out at 2.3 h. The compound also displayed a fraction unbound at 1 ug/mL in series [7] of 0.36. For the same compound, the apparent permeability coefficient (Papp) in series [11] is given as 5.1 ×10⁻⁶ cm/s. In addition, the bioavailability in [13] stood at 100%. Moreover, in series [8], the Vd stood at 13 L/kg. This compound also came in with a pH-dependent lipophilicity (logD) in [9] of 1.7. In [14], this compound came in with an AUC(0-inf) of 5 µM·h. Also, the clearance in series [10] worked out at 74 mL/min/kg. For the same compound, the Cp(f) in series [15] turned out to be 76 nM.
Take `CCN=[S+](C)([O-])c1ccc(Nc2ncc(C(F)(F)F)c(N[C@@H]3CCC[C@H]3N(C)C)n2)cc1` (stereo in doubt; (S)-14b): the apparent permeability coefficient (Papp) in [11] came out at 8.3 ×10⁻⁶ cm/s.
